Data: ChEMBL document CHEMBL1130100, “Stabilized analogs of thymopentin. 3. Evaluation of ketomethylene pseudopeptides for antiarthritic properties” (1997)
Values joined by “and” are separate entries in the source; they are usually repeats but may differ in a detail not shown here. Equal values may be shown once.

Assays:
Format in all cases: functional
Mus musculus [1] = experiment: On set and incidence of arthritis in the Mouse Type II collagen model at 0.5 dose mg/kg on day 44, expressed as number of mice treated out of 12 tested
Method in brief: (§1)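 DBA/1 Lac mice sensitized with bovine type II collagen (100 μg) in Freund's complete adjuvant, ip boost (100 μg) on day 21. Freshly dissolved compound in sterile saline was given iv every second day, day 19 through day 40, groups of 12. A mouse was scored arthritic if erythema or edema was present on any digit, paw or appendage. Incidence reported as number positive of 12.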

Mus musculus [2] = experiment: Extent of paw swelling after treatment with thymopentin-5 (TP-5) compound in the Mouse Type II collagen arthritis at a dosage of 1.0 mg/kg on day 44
Method in brief: (§2)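 DBA/1 Lac mice immunized with bovine type II collagen (100 μg) in Freund's complete adjuvant at four to six back sites, then boosted ip (100 μg) on day 21. Dosing was iv in sterile saline every second day from day 19 through day 40, 12 mice per dose. Each hind paw was measured by caliper. Result given as % of untreated swelling after subtracting age-matched normal paw.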

Mus musculus [3] = experiment: On set and incidence of arthritis in the Mouse Type II collagen model at 0.5 dose mg/kg on day 37, expressed as number of mice treated out of 12 tested; method in brief: as §1
Mus musculus [4] = experiment: On set and incidence of arthritis in the Mouse Type II collagen model at 0.5 dose mg/kg on day 40, expressed as number of mice treated out of 12 tested; method in brief: as §1
Mus musculus [5] = experiment: Extent of paw swelling after treatment with thymopentin-5 (TP-5) compound in the Mouse Type II collagen arthritis at a dosage of 1.0 mg/kg on day 40; method in brief: as §2
Mus musculus [6] = experiment: On set and incidence of arthritis in the Mouse Type II collagen model following 0.5 mg/kg on day 30.; method in brief: as §1
Mus musculus [7] = experiment: Extent of paw swelling after treatment with thymopentin-5 (TP-5) compound in the Mouse Type II collagen arthritis at a dosage of 1.0 mg/kg on day 37; method in brief: as §2
Mus musculus [8] = experiment: Extent of paw swelling after treatment with thymopentin-5 (TP-5) compound in the Mouse Type II collagen arthritis at 1 mg/kg on day 30.; method in brief: as §2
Mus musculus [9] = experiment: On set and incidence of arthritis in the Mouse Type II collagen model at 0.5 dose mg/kg on day 44, expressed as ratio of number treated to that of control; method in brief: as §1
Mus musculus [10] = experiment: On set and incidence of arthritis in the Mouse Type II collagen model at 0.5 dose mg/kg on day 40, expressed as ratio of number treated to that of control; method in brief: as §1
Mus musculus [11] = experiment: Extent of paw swelling after treatment with thymopentin-5 (TP-5) compound in mouse type II collagen arthritis at a dosage of 1.0 mg/kg on day 30; method in brief: as §2
Mus musculus [12] = experiment: On set and incidence of arthritis in the Mouse Type II collagen model at 0.5 dose mg/kg on day 37, expressed as ratio of number treated to that of control; method in brief: as §1
Mus musculus [13] = experiment: On set and incidence of arthritis in the Mouse Type II collagen model at 0.5 dose mg/kg on day 37,expressed as number of mice treated out of 12 tested; method in brief: as §1
Rattus norvegicus [14] = experiment: extent of paw swelling following treatment with the compound in the rat adjuvant arthritis model observed on day 19 at 0.050 mg/kg dose; settings: dose 0.05 mg/kg
Method in brief: (§3)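 Rat adjuvant arthritis with iv dosing every second day, starting 2 days before the adjuvant/antigen challenge. Initial doses ranged 0.05 to 0.50 mg/kg, eight rats per dose. Each hind paw was measured by caliper. Swelling minus age-matched normal paw, expressed as % of untreated animals.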

Rattus norvegicus [15] = experiment: extent of paw swelling following treatment with the compound in the rat adjuvant arthritis model observed on day 16 at 0.050 mg/kg dose; settings: dose 0.05 mg/kg; method in brief: as §3
Rattus norvegicus [16] = experiment: extent of paw swelling following treatment with the compound in the rat adjuvant arthritis model observed on day 12 at 0.050 mg/kg dose; settings: dose 0.05 mg/kg; method in brief: as §3
Mus musculus [17] = experiment: On set and incidence of arthritis in the Mouse Type II collagen model at 0.5 dose mg/kg on day 40,expressed as number of mice treated out of 12 tested; method in brief: as §1
Mus musculus [18] = experiment: Extent of paw swelling after treatment with thymopentin-5 (TP-5) compound in the Mouse Type II collagen arthritis at a dosage of 0.001 mg/kg on day 30; method in brief: as §2
Mus musculus [19] = experiment: 68 Extent of paw swelling after treatment with thymopentin-5 (TP-5) compound in the Mouse Type II collagen arthritis at a dosage of 0.001 mg/kg on day 30; method in brief: as §2
Mus musculus [20] = experiment: Extent of paw swelling after treatment with thymopentin-5 (TP-5) compound in the Mouse Type II collagen arthritis at a dosage of 0.01 mg/kg on day 37; method in brief: as §2
Mus musculus [21] = experiment: Extent of paw swelling after treatment with thymopentin-5 (TP-5) compound in the Mouse Type II collagen arthritis at a dosage of 0.01 mg/kg on day 30; method in brief: as §2
Mus musculus [22] = experiment: Extent of paw swelling after treatment with thymopentin-5 (TP-5) compound in the Mouse Type II collagen arthritis at a dosage of 0.01 mg/kg on day 44; method in brief: as §2
Mus musculus [23] = experiment: Extent of paw swelling after treatment with thymopentin-5 (TP-5) compound in the Mouse Type II collagen arthritis at a dosage of 0.501 mg/kg on day 40; settings: dose 0.01 mg/kg; in the assay text read “0.01 mg/kg” for “0.501 mg/kg”; method in brief: as §2
Rattus norvegicus [24] = experiment: extent of paw swelling following treatment with the compound in the rat adjuvant arthritis model observed on day 16 at 0.50 mg/kg dose; settings: dose 0.5 mg/kg; method in brief: as §3
Rattus norvegicus [25] = experiment: extent of paw swelling following treatment with the compound in the rat adjuvant arthritis model observed on day 12 at 0.50 mg/kg dose; settings: dose 0.5 mg/kg; method in brief: as §3
Rattus norvegicus [26] = experiment: extent of paw swelling following treatment with the compound in the rat adjuvant arthritis model observed on day 19 at 0.50 mg/kg dose; settings: dose 0.5 mg/kg; method in brief: as §3
Rattus norvegicus [27] = experiment: extent of paw swelling following treatment with the compound in the rat adjuvant arthritis model observed on day 12 at 0.075 mg/kg dose; method in brief: as §3
Rattus norvegicus [28] = experiment: extent of paw swelling following treatment with the compound in the rat adjuvant arthritis model observed on day 19 at 0.075 mg/kg dose; method in brief: as §3
Rattus norvegicus [29] = experiment: extent of paw swelling following treatment with the compound in the rat adjuvant arthritis model observed on day 16 at 0.075 mg/kg dose; method in brief: as §3

| Compound | No. of mice (Mus musculus [1]) | No. of mice (Mus musculus [3]) | No. of mice (Mus musculus [4]) | No. of mice (Mus musculus [6]; 0.5 mg/kg) | Paw swelling (Mus musculus [8]) [%] | No. of mice (Mus musculus [9]) | No. of mice (Mus musculus [12]) | No. of mice (Mus musculus [6]) | further results |
| --- | --- | --- | --- | --- | --- | --- | --- | --- | --- |
| CC(C)[C@H](NC(=O)[C@H](CC(=O)O)NC(=O)[C@@H]1CCCN1C(=O)[C@@H](N)CCCN=C(N)N)C(=O)C[C@@H](Cc1ccccc1)C(=O)O (stereo in doubt; 1b-B) | 11 | 9 | 10 | 6 | 66 | – | – | – | Paw swelling (Mus musculus [2]): 53%; Paw swelling (Mus musculus [5]): 42%; Paw swelling (Mus musculus [7]): 59% |
| CC(C)C(CC(=O)[C@H](CC(=O)O)NC(=O)C(CCCCN)NC(=O)[C@@H](N)CCCN=C(N)N)C(=O)NC(Cc1ccc(O)cc1)C(=O)O (stereo partly drawn) | – | – | – | – | – | 12 | 11 | 8 | No. of mice (Mus musculus [10]): 12; Paw swelling (Mus musculus [11]): 100% |
| CCCCC(NC(=O)[C@H](CCCN=C(N)N)NC(C)=O)C(=O)N[C@@H](CC(=O)O)C(=O)NC(C(=O)C[C@@H](Cc1ccccc1)C(=O)O)C(C)C (stereo partly drawn) | 12 | – | 11 | – | 100 | – | – | 8 | No. of mice (Mus musculus [13]): 11; Paw swelling (Rattus norvegicus [14]): 100%; Paw swelling (Rattus norvegicus [15]): 100%; Paw swelling (Rattus norvegicus [16]): 0% |
| CCCC[C@@H](C(=O)N[C@@H](CC(=O)O)C(=O)N[C@H](C(=O)C[C@H](Cc1ccccc1)C(=O)O)C(C)C)N(C)C(=O)[C@@H](N)CCCN=C(N)N | 8 | 7 | – | – | – | – | – | 7 | No. of mice (Mus musculus [17]): 7; Paw swelling (Mus musculus [18]): 90% and 43%; Paw swelling (Mus musculus [19]): 90% |
| CC(C)[C@H](NC(=O)[C@H](CC(=O)O)NC(=O)[C@@H]1CCCN1C(=O)[C@@H](N)CCCN=C(N)N)C(=O)C[C@@H](Cc1ccccc1)C(=O)O (stereo in doubt; 1b-A) | 9 | – | 9 | 8 | – | – | – | – | Paw swelling (Mus musculus [20]): 72%; Paw swelling (Mus musculus [21]): 62%; Paw swelling (Mus musculus [22]): 47%; Paw swelling (Mus musculus [23]): 60% |
| CC(C)C(CC(=O)[C@H](CC(=O)O)NC(=O)C(CCCCN)N(C)C(=O)[C@@H](N)CCCN=C(N)N)C(=O)N[C@@H](Cc1ccccc1)C(=O)O (stereo partly drawn) | 8 | 4 | 8 | – | – | – | – | 6 | Paw swelling (Mus musculus [11]; 1 mg/kg): 100% and 46% and 53%; Paw swelling (Rattus norvegicus [24]): 80%; Paw swelling (Rattus norvegicus [25]): 0%; Paw swelling (Rattus norvegicus [26]): 52% |
| CCCCC(CC(=O)[C@@H](N)CCCN=C(N)N)C(=O)N[C@@H](CC(=O)O)C(=O)NC(C(=O)N[C@@H](Cc1ccccc1)C(=O)O)C(C)C (stereo partly drawn) | – | – | – | – | 100 | 8 | 7 | 3 | No. of mice (Mus musculus [10]): 7 |
| CCCCC(CC(=O)[C@@H](N)CCCN=C(N)N)C(=O)N[C@@H](CC(=O)O)C(=O)NC(C(=O)C[C@H](C(=O)O)C(C)C)C(C)C (stereo in doubt; 1h-B) | – | – | – | 6 | – | 9 | 7 | – | Paw swelling (Rattus norvegicus [27]): 0%; Paw swelling (Rattus norvegicus [28]): 70%; Paw swelling (Rattus norvegicus [29]): 100% |
